# Sampled rows, rich in hits. Any-hit rate of the full collection: about 0.74%.
# Diaphorase act – diaphorase activation or chemical reduction counter-screen | Diaphorase/resazurin coupled assay, resorufin fluorescence, 16 min; stronger effect = higher value; 1 = vehicle wells, 0 = NADH-free wells | activation factor at 20 µM | actives 0.005% (n = 190,000);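 active means diaphorase activity raised at least twofold by the compound at 20 µM; inactive means activation factor below 2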
#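 Material: Clostridium kluyveri diaphorase, purified enzyme; Quantity: enzyme 0.07 U/mL final; Medium: HEPES pH 7.4 buffer with MgCl2 and Tween 20; Dosing: single compound dose of 20 µM, 1% DMSO final; Schedule: 16 min reaction at room temperature; Measured by: red resorufin fluorescence at 544/590 nm excitation/emission.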
# Arbovirus inh – antivirals against arbovirus infection | arbovirus infection cell-based antiviral screen | AID 1251 | inhibition, % at 10 µM | actives 0.37% (n = 200,000); in the data active means inhibition above about 30%
# Diaphorase inh – counter-screen for diaphorase-based assays: diaphorase inhibitors and chemical oxidizers; inhibition, % at 20 µM; diaphorase resazurin-to-resorufin fluorescence, NADH, 16 min; bacterial (C. kluyveri) enzyme, not human; actives 0.69% (n = 190,000);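 active means primary screen inhibition at 20 µM above a set limit, cut at about 50% in these data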;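 further: plate controls were DMSO with full reaction for no effect and wells lacking NADH for full effect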
#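 Test system: bacterial diaphorase enzyme (C. kluyveri); Quantity: 0.14 U/mL diaphorase, enzyme working solution; Times: reaction incubation of 16 min at room temperature; Measured by: fluorescence of resorufin formed from resazurin, Ex 544/Em 590 nm; Benchmarks: positive control minus NADH, DMSO neutral control.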
# HKDC1 inh – HKDC1 (human) hexokinase inhibition. Q2TB90. recombinant HKDC1, G6PDH/diaphorase resazurin coupled fluorescence. inhibition, % at 20 µM. actives 0.16% (n = 340,000);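 active means inhibition above about 35% when tested at 20 µM, limit read from the data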;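 further: plate controls were DMSO wells with enzyme for no effect and DMSO wells lacking enzyme for full effect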
#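 Assay system: in-house recombinant HK5 (HKDC1) enzyme. Input: HKDC1 at 5 µg/mL. Medium: Tris pH 8.0 buffer with MgCl2, Tween-20, BSA, BME. Dosing: single 20 µM dose. Schedule: 90 min reaction incubation at room temperature, dark. Signal: resazurin-to-resorufin fluorescence via G6PDH and diaphorase coupling, 525/613 nm. Controls: DMSO-enzyme wells negative, buffer-substituted wells positive.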
# G6PDH counter – counter-screen for G6PDH assay hits: L. mesenteroides G6PDH inhibition; Purified L. mesenteroides G6PDH, diaphorase/resazurin coupled fluorescence, 45 min; actives 0.12% (n = 200,000); inhibition, % at 5 µM; in the data active means inhibition above about 50%
# An asterisk follows results filed as active; / = no result given.
SMILES,Diaphorase act,Arbovirus inh,Diaphorase inh,HKDC1 inh,G6PDH counter
CSc1nc(N2CCN(C)CC2)c2ccccc2n1,0.4,-3,57*,2,7
Oc1ccc(/C=N/NP(=S)(c2ccccc2)c2ccccc2)cc1O,0.4,-29,58*,-2,15
COc1ccc2c(c1)CC1(CN2C)C(=O)NC(=O)N(CCc2ccccc2)C1=O (configuration not stated),0.6,6,37,11,7
COc1ccc(CN2Cc3cnnn3-c3ccccc3C2C)cc1 (configuration not stated),/,/,/,-4,/
Oc1cc2c(cc1O)[C@H]1c3ccccc3CN[C@@H]1CC2,0.4,2,65*,/,31
C[CH2][Hg][S]c1ccccc1C(=O)O,/,/,/,-3,/
COc1ccc(CCNC(=O)c2c(N)n(CCN3CCOCC3)c3nc4ccccc4nc23)cc1OC,0.5,-2,51*,10,2
CCOC(=O)C1(c2ccccc2)CCN(CCc2ccc(NC(=O)CCC(=O)O)cc2)CC1,/,/,/,-5,/
CCC(C)N1C(=O)NC(=O)C2(Cc3c(ccc4ccccc34)N(C)C2)C1=O (configuration not stated),0.3,13,74*,29,41
CCCCn1c(NC(=O)c2ccco2)c(C(=O)OCC)c2nc3ccccc3nc21,0.3,2,66*,14,47
O=C1C=Cc2ccccc2C1=O,0.2,-5,78*,/,62*
O=C(O)C1(Br)CC12c1ccccc1-c1ccccc12 (configuration not stated),/,/,/,3,/
O=C(N/N=C/c1c(O)n(Cc2ccccc2)c(=O)[nH]c1=O)c1ccccc1O,0.7,58*,30,-6,2
CC(OC(=O)c1cn(C)c2ccccc12)C(=O)N(C)c1ccccc1 (configuration not stated),/,/,/,-5,/
CCOc1ccc(-n2c(-c3cccs3)nc3ccccc3c2=O)cc1,0.8,-2,18,-2,13
O=C1NC(=S)N(c2ccccc2)C(=O)/C1=C/c1ccco1,/,/,/,68*,/
CC12CC(=O)C3C(CCC4CC(=O)C=CC43C)C1CCC2=O (configuration not stated),/,/,/,-4,/
Cc1[nH]nc2ccc(-c3cncc(OC[C@@H](N)Cc4c[nH]c5ccccc45)c3)cc12,/,/,/,10,/
CCn1nc(-c2cccs2)nc2c(=O)n(C)c(=O)nc1-2,1.8,-43,-84,-31,58*
CC1=CC2OC3CC4OC(=O)C=CC=CC(=O)OCCC(C)C(O)C(=O)OCC2(CC1O)C4(C)C31CO1 (configuration not stated),/,/,/,-11,/
CCCCn1c(NS(=O)(=O)c2ccc(C)cc2)c(C(=O)OCC)c2nc3ccccc3nc21,0.7,8,32,12,-15
O=C(N/N=C/c1c(O)n(CCc2ccc(F)cc2)c(=O)[nH]c1=O)c1ccncc1,0.5,15,50,-8,9
C(#CCN1CCCC1)CN1CCCC1,/,/,/,-3,/
CCn1nc(/C=C/c2ccccc2)nc2c(=O)n(C)c(=O)nc1-2,1.5,-28,-50,3,61*
COc1cc(CN2CCCC(C(=O)c3sccc3C)C2)cc(OC)c1O (configuration not stated),0.7,2,25,10,57*
SMILES,Diaphorase act,Arbovirus inh,Diaphorase inh,HKDC1 inh,G6PDH counter
COC(=O)C1=C(c2ccc(-c3ccccc3)c(F)c2)C[C@@H]2CC[C@H]1N2C(=O)NCCOc1ccc(OC)cc1,/,/,/,2,/
O=C1NC(=S)N(Cc2ccco2)C(=O)/C1=C\c1cccs1,0.1,-3,90*,/,17
COCC(=O)N1Cc2ccccc2-n2nncc2C1,/,/,/,-5,/
O=C(N/N=C/c1c(O)n(Cc2ccc(F)cc2)c(=O)[nH]c1=O)c1ccccc1O,0.6,55*,37,-12,-11
O=C(N/N=C/c1c(O)n(CCc2ccccc2)c(=O)[nH]c1=O)c1ccncc1,0.7,32*,28,7,4
COc1ccc(-n2c(/C=C/c3ccc(O)cc3)nc3ccccc3c2=O)cc1,/,/,/,4,/
Cc1cc(O)c2c(c1)C(=O)C13C(=C2O)C(=O)[C@H]2[C@@H](O)[C@@H]1[C@H]1[C@H](O)[C@@H]3C(=O)C3=C(O)c4c(O)cc(C)cc4C(=O)C312 (some centres not stated),/,/,/,67*,/
